Assay outcomes (PubChem BioAssay)
PvdQ inh: P. aeruginosa PvdQ acylase inhibition; 0.063% of 340,000 active; inhibition, % at 10 µM; purified PvdQ acylase, fluorescence plate reader; in the data active = inhibition above about 30%, passing the limit was not always enough; inconclusive = no clear call, values can overlap the other calls;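 note: 0% = vehicle neutral wells and 100% = reference inhibitor wells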
SR-BI DiI-HDL act: enhances SR-BI lipid uptake from DiI-HDL | activation, % at 12.5 µM | CHO ldlA[mSR-BI] cells, DiI-HDL uptake fluorescence, 3 h; 100 = double the neutral-control signal | 0.096% of 320,000 active | AID 504775;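 active = mean replicate activation of at least 60% and every replicate at or above 60%; inconclusive = mean or all-replicate condition met, but not both; inactive = mean below 60% and not all replicates reaching 60%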;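 note: 0% = median plate neutral-control signal and 100% = twice that signal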
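Material: SR-BI-overexpressing, LDLR-lacking CHO cells | Dosing: Single compound concentration, delivered by pin transfer | Probe or stimulus: Labelled HDL, 10 µg/mL | Signal: Bottom-read cell fluorescence after medium removal, ex 550/em 595 nm | Schedule: 3 h, 37 °C | Evaluation: HDL uptake via cellular fluorescence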
SR-BI DiI inh: blocks mouse SR-BI lipid uptake from DiI-HDL | 0.96% of 320,000 active | inhibition, % at 12.5 µM | ldlA[mSR-BI] CHO cells, DiI-HDL uptake fluorescence, 3 h | Q61009;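 active = mean replicate inhibition of at least 70% and a set share of replicates each scoring 70 or more; inconclusive = meets just one of the two criteria; inactive = fails both criteria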;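 note: 0% = median of neutral control wells and 100% = median of positive control wells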
Target sequence (Q61009 whole entry, looked up): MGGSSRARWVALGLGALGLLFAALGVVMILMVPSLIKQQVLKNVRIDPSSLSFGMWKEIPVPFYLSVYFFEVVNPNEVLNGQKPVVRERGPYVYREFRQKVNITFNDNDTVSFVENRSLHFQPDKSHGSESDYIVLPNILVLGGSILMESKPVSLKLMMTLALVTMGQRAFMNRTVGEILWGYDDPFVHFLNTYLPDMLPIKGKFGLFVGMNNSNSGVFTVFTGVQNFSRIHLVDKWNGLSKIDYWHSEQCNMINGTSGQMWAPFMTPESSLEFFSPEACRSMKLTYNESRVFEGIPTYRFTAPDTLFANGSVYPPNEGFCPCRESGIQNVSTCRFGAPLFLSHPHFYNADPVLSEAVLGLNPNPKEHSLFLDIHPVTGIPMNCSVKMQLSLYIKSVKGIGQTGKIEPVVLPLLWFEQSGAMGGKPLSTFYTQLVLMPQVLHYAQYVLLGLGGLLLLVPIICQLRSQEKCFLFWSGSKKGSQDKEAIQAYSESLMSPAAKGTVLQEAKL
rRNA inh HTS: inhibitors of bacterial rRNA selective over humanized ribosomes | E. coli WT GFP vs humanized-ribosome RFP mutants, fluorescence, 24 h; active compounds read low; DMSO median 0, no signal -100 | GFP signal change (wild-type ribosome), % (concentration not given with the values) | 1.6% of 350,000 active;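 active = significant combined selectivity score with lowered wild-type GFP, culture density cut under 30%, mutant RFP and density less affected; inactive = any of these conditions unmet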
Xi reactivation: X-chromosome reactivation activator | XiGFP mouse fibroblasts, % GFP-positive cells imaging, 3 d; cells co-treated with 5-aza-dC sensitizer; scaled so ellipticine positive control = 100% | activation, % at 7.58 µM | 0.055% of 360,000 active;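 active = mean normalized replicate activation at least 10% and every replicate at or above 10%; inconclusive = only one of the two criteria met; inactive = mean below 10% and not all replicates reach 10%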;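 note: 0% = median of on-plate neutral control wells and 100% = ellipticine 6 µM median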
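Schedule: 3 d treatment, 15 min room-temperature fixation; system: 68-5-11 XiGFP fibroblast line; buffer or medium: DMEM plus 5-aza-dC sensitizer; control set: ellipticine 6 µM positive control; compound: one concentration, pinned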
dFosB act-1: activators of mouse delta FosB homodimer | P13346 | purified delta FosB, TAMRA-CDK5 oligo fluorescence polarization; percent of positive-control signal above neutral wells | activation, % at 25 µM | 0.99% of 340,000 active | AID 493131;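 active = mean activation above about 17%, with every replicate also reaching it, limit read from the data, passing the limit was not always enough; inconclusive = only one of the two conditions met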
dFosB act-2: enhances mouse delta FosB homodimer binding to DNA | shares compounds with dFosB act-1 | 2,400 tested, under 10 active | activation, % at 24.9 µM | purified delta FosB, TAMRA-CDK5 oligo fluorescence polarization; normalised: neutral wells 0, positive control 100;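 active = highest replicate activation at or above 34% and every replicate reaching that threshold; inconclusive = meets only one of the two criteria; inactive = meets neither criterion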;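 note: higher polarization means more probe DNA bound by delta FosB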
The depositor's hits bear a star; u = inconclusive; x = no result shown. Compounds with a hit are over-represented: about 2.6% of the library has one in this group of screens.

SMILES	PvdQ inh	SR-BI DiI-HDL act	SR-BI DiI inh	rRNA inh HTS	Xi reactivation	dFosB act-1	dFosB act-2
O=C(Nc1ccc(Br)cc1)c1cccc(N2C(=O)C3C4CCC(C4)C3C2=O)c1 (stereo not given)	-3	-10	10	x	0	20*	6
COc1cc(/C=N/NC(=S)NC(C)C)ccc1OCC(=O)Nc1c(C)cc(C)cc1C	-3	-32	32	x	0	29*	0
NC(=O)Cn1c(=O)n(C2CCCCC2)c(=O)c2c3c(sc21)CCCCC3	4	47	-47	-2	0	44*	0
CCOc1ccc(/C(O)=C2/C(=O)C(=O)N(CCN(C)C)C2c2ccccc2)cc1Cl (stereo not given)	-5	30	-30	x	0	1	x
CCOc1ccc(/C=N/NC(=O)c2nnn(-c3nonc3N)c2COc2ccc(F)cc2)cc1	-1	-48	48	1	0	40*	-1
COc1ccccc1NC(=O)Cn1ncc2c1-c1ccccc1OC2	-9	22	-22	4	0	-7	x
Cc1nc2c(sc(=S)n2Cc2ccco2)c(=O)n1CC(=O)Nc1ccccc1	-6	7	-7	-12	0	34*	1
COc1cc(OC)nc(Oc2cccc(C(F)(F)F)c2)n1	0	3	-3	2	0	8	x
Cc1cccc(NC(=O)Nc2c(C)n(C)n(-c3ccccc3)c2=O)c1	-7	12	-12	7	0	0	x
Cc1ccccc1NC(=O)c1sc2nc(N3CCOCC3)c3c(c2c1N)CCCC3	-3	-69	69	1	0	-10	x
CO[C@@H]1CN(C)C(=O)c2cc(NC(=O)c3cc(C)on3)ccc2OC[C@@H](C)N(C(C)=O)C[C@H]1C	x	x	x	2	0	x	x
CCC(=O)N1CC2(C1)[C@@H](c1ccc(-c3ccccc3)cc1)[C@@H](CO)N2C(C)=O	x	x	x	0	0	x	x
O=C(Nc1cc(N2CCOCC2)ncn1)NC1(C(F)(F)F)Oc2ccccc2O1	-17	9	-9	x	x	33*	-3
COc1ccc(N2C(=O)c3ccccc3NC2c2ccc(OC)c(Cn3nnc4ccccc43)c2)cc1 (stereo not given)	-1	1	-1	x	1	30*	0
COc1cc2c3nnc(-c4ccc(F)cc4)c-3cn(Cc3cccc(C)c3)c2cc1OC	7	23	-23	26	82*	41*	-2
C[C@H]1CN([C@@H](C)CO)C(=O)c2cc(N(C)C)ccc2O[C@H]1CN(C)C(=O)Nc1ccc(C(F)(F)F)cc1	x	x	x	-15	0	x	x
C[C@H]1CN([C@@H](C)CO)C(=O)c2c(c3ccccc3n2C)-c2ccccc2CO[C@@H]1CN(C)C(=O)CCN(C)C	x	x	x	2	0	x	x
Cc1ccc(C)c(NC(=S)NC(NC(=O)N(C)C)C(Cl)(Cl)Cl)c1 (stereo not given)	-9	-1	1	x	x	-7	x
COc1cc(C)c(NC(=O)c2cc(C3CC3)nc3c2cnn3C(C)C)cc1OC	-10	-34	34	x	0	-10	x
O=C(N[C@H](C(=O)N1CCC[C@H]1C(=O)NC1CCCC1)C1CCCCC1)c1ccccc1	x	x	x	-7	0	x	x
Cn1c(=O)c2c(ncn2CC(=O)Nc2nc(-c3ccc(F)c(F)c3)cs2)n(C)c1=O	-5	-17	17	-2	0	32*	9
C[C@H](CO)N1C[C@H](C)[C@H](CN(C)Cc2ccncc2)Oc2ccc(NC(=O)CCC(F)(F)F)cc2CC1=O	x	x	x	1	0	x	x
O=C(CNc1ccc2ccccc2c1)N/N=C/c1ccc([N+](=O)[O-])o1	-17	-5	5	x	0	31*	4
COc1cc(C(=O)N/N=C/c2ccc(OC(=O)c3ccccc3Cl)c(OC)c2)ccc1O	-19	-67	67	x	x	25*	2
CCOC(=O)c1c(NC(=O)C(NCCN(C)C)c2ccccc2)sc2c1CCCC2 (stereo not given)	10	-6	6	-38	0	34*	u
SMILES	PvdQ inh	SR-BI DiI-HDL act	SR-BI DiI inh	rRNA inh HTS	Xi reactivation	dFosB act-1	dFosB act-2
O=C(COc1ccc2c(c1)OCO2)Nc1ccc2c(c1)oc1ccccc12	-1	6	-6	x	x	81*	3
O=C(CSc1nc2scc(-c3ccccc3)c2c(=O)[nH]1)NC1CCCCC1	x	x	x	13	0	x	x
CCN1CCN(c2nc3c(C)cccn3c(=O)c2/C=C(\C#N)S(=O)(=O)c2ccc(Cl)cc2)CC1	-3	-22	22	19	0	48*	-2
CCN(CC)CCNc1ccc(CO)c2oc3cc(Cl)ccc3c(=O)c12	x	x	x	0	0	x	x
COCC(=O)Nc1ccc2c(c1)[C@H]1C[C@@H](CC(=O)NCc3ccc4c(c3)OCO4)O[C@H](CO)[C@H]1O2	x	x	x	-2	0	x	x
Cc1cccc(C)c1-n1nnnc1C(c1ccnc2ccccc12)N1CCN(CCN(C)C)CC1 (stereo not given)	x	x	x	9	0	x	x
COc1ccc(-c2ccc(/C=N/NC(=O)c3cccnc3)o2)c([N+](=O)[O-])c1	-7	-9	9	x	x	50*	-1
COCCNc1nnc(SCC(=O)c2c[nH]c3ccccc23)s1	-2	-33	33	x	0	1	x
O=C(NC(Cc1ccccc1)c1nc2ccccc2[nH]1)c1ccc(Cl)c([N+](=O)[O-])c1 (stereo not given)	-15	0	0	21	0	31*	0
CCOc1ccc2nc(N(CCN(C)C)C(=O)c3ccc4c(c3)CCCC4)sc2c1	18	-62	62	x	x	30*	0
Cc1cccc(NC(=O)CCc2nc3sc4c(c3c(=O)[nH]2)CCCC4)c1	-8	0	0	8	0	20*	3
COc1cccc(-c2c(C(=O)N/N=C/c3ccsc3)nnn2-c2nonc2N)c1	-8	-13	13	-4	0	20*	2
Cc1cccc(NC(=O)CCC(=O)Nc2nnc(C3CCCCC3)s2)c1	14	-4	4	4	0	30*	4
CCc1ccccc1N(CC)C(=O)C1CCN(c2ncnc3c2nc2n3CCCCC2)CC1	-12	-23	23	-9	1	-2	x
CCOc1ccc(NC(=O)CCC(=O)NNC(=O)Nc2cccc(Cl)c2)cc1	10	-15	15	14	0	34*	1
CCCCCc1cc(=O)oc2c(C(CCN3CCCC(C)C3)c3ccc4c(c3)OCO4)c(OC)cc(OC)c12 (stereo not given)	-12	-8	8	-36	0	32*	1
Cn1cnnc1SC(C(=O)Nc1cc(Cl)cc(Cl)c1)c1ccccc1 (stereo not given)	-14	35	-35	x	x	20*	12
COc1ccccc1NC(=O)NNC(=O)c1ccc(-c2ccccc2)cc1	-13	3	-3	-19	0	-9	x
